For twelve compounds, Activity, inhibition and IC50 results are on record in ChEMBL document CHEMBL6134764, “Synthesis and biological evaluation of novel D-ring fused steroidal N(2)-substituted-1,2,3-triazoles” (RSC Med Chem, 2025).

SMILES strings stand for the structures. pIC50: −log10 of the molar value. The source made the active and inactive calls. The rule behind the calls is not given here.

In series [1] the target is T1, Estrogen receptor (Homo sapiens) (UniProt P03372).
T1 sequence (whole entry): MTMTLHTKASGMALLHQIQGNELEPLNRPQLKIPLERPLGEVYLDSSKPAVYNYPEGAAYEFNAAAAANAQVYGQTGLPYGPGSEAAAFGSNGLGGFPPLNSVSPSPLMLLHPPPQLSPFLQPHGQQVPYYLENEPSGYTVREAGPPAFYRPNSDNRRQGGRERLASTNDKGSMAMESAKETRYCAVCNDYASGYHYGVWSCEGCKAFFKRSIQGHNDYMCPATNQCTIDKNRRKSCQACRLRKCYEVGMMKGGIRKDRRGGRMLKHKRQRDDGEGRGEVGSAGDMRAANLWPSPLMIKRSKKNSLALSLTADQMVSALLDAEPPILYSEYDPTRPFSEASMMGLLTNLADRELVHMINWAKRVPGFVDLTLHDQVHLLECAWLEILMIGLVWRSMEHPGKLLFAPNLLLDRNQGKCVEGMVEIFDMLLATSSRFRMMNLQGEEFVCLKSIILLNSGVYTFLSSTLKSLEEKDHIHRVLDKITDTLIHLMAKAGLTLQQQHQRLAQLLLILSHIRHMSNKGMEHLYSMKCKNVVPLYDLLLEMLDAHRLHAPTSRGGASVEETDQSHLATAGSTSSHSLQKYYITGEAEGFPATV
The series is described as follows: Binding affinity to human recombinant ERalpha ligand binding domain extracted from saccharomyces cerevisiae coexpressing yellow fluorescent protein assessed as relative binding affinity at 10 uM incubated for 14 to 16 hrs by fluorimetry based fluorescence microscopic analysis. To be noted: time 14-16 hrs. Put shortly: (§1)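 S. cerevisiae FY250 carrying receptor LBD–EYFP fusions (human ERα, ERβ, AR; rat GR); raffinose drop-out medium, grown to OD600 ~0.6, fusion induced with 2% galactose. Compounds 10 μM (ER, AR) or 100 μM (GR), 14–16 h, 25 °C, dark; DMSO solvent control. Fluorescence at ex/em 485/538 nm, triplicate; fold change vs DMSO (normalized to 1).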

Series [2] concerns the target T2, Androgen receptor (Homo sapiens) (UniProt P10275).
T2 sequence (whole entry): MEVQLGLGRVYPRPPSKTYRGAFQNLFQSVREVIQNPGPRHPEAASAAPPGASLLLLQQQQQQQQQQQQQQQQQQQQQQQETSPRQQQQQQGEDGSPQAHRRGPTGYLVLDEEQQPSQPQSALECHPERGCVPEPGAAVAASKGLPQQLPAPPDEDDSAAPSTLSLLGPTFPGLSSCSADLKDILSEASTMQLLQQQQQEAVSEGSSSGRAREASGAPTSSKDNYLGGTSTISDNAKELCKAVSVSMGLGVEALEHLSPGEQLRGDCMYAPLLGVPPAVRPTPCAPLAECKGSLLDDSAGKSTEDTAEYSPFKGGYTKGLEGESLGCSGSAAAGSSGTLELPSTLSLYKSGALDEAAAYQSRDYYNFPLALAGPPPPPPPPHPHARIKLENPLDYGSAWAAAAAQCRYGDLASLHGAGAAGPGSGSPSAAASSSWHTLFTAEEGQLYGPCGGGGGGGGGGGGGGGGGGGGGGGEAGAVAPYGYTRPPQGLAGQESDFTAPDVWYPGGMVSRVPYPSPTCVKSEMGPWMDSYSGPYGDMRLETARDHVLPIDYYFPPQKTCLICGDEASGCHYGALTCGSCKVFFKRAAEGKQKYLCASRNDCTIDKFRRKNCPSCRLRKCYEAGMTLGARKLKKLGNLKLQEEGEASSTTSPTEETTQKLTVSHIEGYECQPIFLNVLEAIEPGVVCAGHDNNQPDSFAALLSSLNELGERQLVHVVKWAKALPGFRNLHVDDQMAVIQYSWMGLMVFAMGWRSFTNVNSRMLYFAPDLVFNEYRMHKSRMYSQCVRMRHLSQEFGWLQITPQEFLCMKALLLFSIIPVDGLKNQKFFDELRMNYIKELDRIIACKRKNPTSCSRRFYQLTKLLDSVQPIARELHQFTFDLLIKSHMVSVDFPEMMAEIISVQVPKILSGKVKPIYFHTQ
Kind of series: Binding affinity to human recombinant androgen receptor ligand binding domain extracted from saccharomyces cerevisiae coexpressing yellow fluorescent protein assessed as relative binding affinity at 10 uM incubated for 14 to 16 hrs by fluorimetry based fluorescence microscopic analysis. To be noted: time 14-16 hrs. Put shortly:
as §1

Series [3] concerns the target Estrogen receptor beta (Homo sapiens) (UniProt Q92731). Kind of series: Binding affinity to human recombinant ERbeta ligand binding domain extracted from saccharomyces cerevisiae coexpressing yellow fluorescent protein assessed as relative binding affinity at 10 uM incubated for 14 to 16 hrs by fluorimetry based fluorescence microscopic analysis. To be noted: time 14-16 hrs. Put shortly:
as §1

Series [4] has as its target T3, Aldo-keto reductase family 1 member C4 (Homo sapiens) (UniProt P17516).
T3 sequence (whole entry): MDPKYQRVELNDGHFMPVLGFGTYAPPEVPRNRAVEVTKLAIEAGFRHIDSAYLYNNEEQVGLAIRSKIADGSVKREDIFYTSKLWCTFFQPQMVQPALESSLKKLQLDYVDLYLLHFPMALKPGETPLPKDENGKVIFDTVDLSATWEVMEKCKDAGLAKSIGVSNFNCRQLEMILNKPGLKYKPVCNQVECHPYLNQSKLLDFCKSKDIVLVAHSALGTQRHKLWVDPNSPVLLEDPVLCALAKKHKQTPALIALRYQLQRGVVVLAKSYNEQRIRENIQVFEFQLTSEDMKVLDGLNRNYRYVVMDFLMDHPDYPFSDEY
The series is described as follows: Inhibition of N-terminal his-tagged recombinant human AKR1C4 assessed as NADPH consumption using 9,10-phenanthrenequinone as substrate at 33 uM by fluorescence spectroscopic analysis relative to control. Put shortly: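 N-His-tagged human AKR1C4 from E. coli BL21(DE3), purified by Ni-affinity and size exclusion. Enzyme at 160 μg/mL with 17 μM 9,10-phenanthrenequinone and 250 μM NADPH in 100 mM potassium phosphate pH 6.0, 37 °C, duplicate. Compound at 33 μM final. NADPH fluorescence (ex 340/em 460 nm) read every 30 s for 10 min; inhibition from linear slope vs uninhibited enzyme (100%).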

A further series concerns HCT-116. The series is described as follows: Cytotoxicity against human HCT-116 cells assessed as reduction in cell viability incubated for 72 hrs by resazurin assay. The following applies: HCT-116, 72 h.
For the next series, the system named is Huh-7. The series is described as follows: Cytotoxicity against human Huh-7 cells assessed as reduction in cell viability incubated for 72 hrs by resazurin assay. To be noted: Huh-7, 72 h. A general note: The colour change of resazurin is a common sign of viable cells or microbes.
A further series has as its system MCF7. Kind of series: Cytotoxicity against human MCF7 cells assessed as reduction in cell viability incubated for 72 hrs by resazurin assay. To be noted: MCF7, 72 h.
The test system of the next series is MDA-MB-231. The series is described as follows: Cytotoxicity against human MDA-MB-231 cells assessed as reduction in cell viability incubated for 72 hrs by resazurin assay. The following applies: MDA-MB-231, 72 h.
Series [5] in a line: Toxicity in human hTERT-BJ cells assessed as reduction in cell viability at 0.01 to 100 uM incubated for 72 hrs by resazurin assay. To be noted: dose 0.01-100 µM. It counts as cell-based. A digest of the protocol:
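hTERT-immortalized BJ-5ta foreskin fibroblasts grown in high-glucose DMEM with 20% Medium 199 and 10% FBS. Exposed to 0.01–100 μM for 72 h, then 0.01 mg/mL resazurin for 2 h, fluorescence at 584 nm; n = 3; one-way ANOVA with Dunnett's test vs control.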

Estrogen receptor beta (Homo sapiens), sequence (Q92731 whole entry, the tested form may be a part): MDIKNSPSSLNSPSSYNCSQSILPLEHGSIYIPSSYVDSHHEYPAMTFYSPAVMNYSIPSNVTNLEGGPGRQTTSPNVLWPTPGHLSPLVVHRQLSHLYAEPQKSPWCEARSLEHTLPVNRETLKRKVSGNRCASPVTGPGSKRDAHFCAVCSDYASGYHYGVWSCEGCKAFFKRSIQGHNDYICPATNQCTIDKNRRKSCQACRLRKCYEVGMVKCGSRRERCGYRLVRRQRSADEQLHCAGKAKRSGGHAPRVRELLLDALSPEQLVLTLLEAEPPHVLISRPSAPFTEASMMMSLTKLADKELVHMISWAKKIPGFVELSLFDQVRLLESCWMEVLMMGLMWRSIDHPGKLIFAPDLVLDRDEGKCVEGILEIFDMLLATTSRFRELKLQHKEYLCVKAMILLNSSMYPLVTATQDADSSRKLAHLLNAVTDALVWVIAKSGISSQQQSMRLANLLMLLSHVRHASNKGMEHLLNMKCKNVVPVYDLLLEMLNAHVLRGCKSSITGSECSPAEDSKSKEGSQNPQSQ

A word on the inhibition: it is how much of the control response was suppressed. As for `C[C@]12CC[C@@H]3c4ccc(OCc5ccccc5)cc4CC[C@H]3[C@@H]1Cc1nn(Cc3ccccc3)nc12`, the result in series [1] and in series [2] was inactive. Moreover, in [3], the result was Active. The inhibition in series [4] amounted to 0%.
As usually defined, the pIC50 is the IC50 on a negative log10 scale, so that one unit is a factor of ten. For `C[C@]12CC[C@H](O)CC1=CC[C@@H]1[C@@H]2CC[C@]2(C)c3nn(CCN)nc3C[C@@H]12`, the result in series [1] and in series [2] was inactive. Also, the inhibition in series [4] came out at 2.29%. The pIC50 with HCT-116, in the series with Huh-7, in the series on MCF7 and in the series on MDA-MB-231 was 4.65 in each case. In series [5], the Activity entry was “Toxic”.
As for `CCn1nc2c(n1)[C@@]1(C)CC[C@H]3[C@@H](CC=C4C[C@@H](O)CC[C@@]43C)[C@@H]1C2`, the result in [1] and in series [2] was inactive. Moreover, the inhibition in series [4] was 2.81%.
As for `Cn1nc2c(n1)[C@@]1(C)CC[C@H]3[C@@H](CC=C4C[C@@H](O)CC[C@@]43C)[C@@H]1C2`, the result in [1] and in series [2] was inactive. In addition, the result in [3] was Active. The inhibition in [4] came to 0%.
`Cn1nc2c(n1)[C@@]1(C)CC[C@@H]3c4ccc(OCc5ccccc5)cc4CC[C@H]3[C@@H]1C2`: the result in series [1] and in [2] was inactive. Besides, the inhibition in series [4] amounted to 0%.
For the compound `CCOC(=O)Cn1nc2c(n1)[C@@]1(C)CC[C@H]3[C@@H](CC=C4C[C@@H](O)CC[C@@]43C)[C@@H]1C2`, the outcome in [1] and in series [2] was inactive. The inhibition in series [4] was 0%.
Take `CC(=O)O[C@H]1CC[C@@]2(C)C(=CC[C@@H]3[C@@H]2CC[C@]2(C)c4nn(C(C)=O)nc4C[C@@H]32)C1`: the outcome in series [1] and in series [2] was inactive. The result in series [3] was Active. In addition, in series [4], the inhibition was 8.32%.
With `CCCCn1nc2c(n1)[C@@]1(C)CC[C@H]3[C@@H](CC=C4C[C@@H](O)CC[C@@]43C)[C@@H]1C2`, the outcome in series [1] and in [2] was inactive. Besides, the inhibition in series [4] turned out to be 0%.
Regarding `C[C@]12CC[C@H](O)CC1=CC[C@@H]1[C@@H]2CC[C@]2(C)c3nn(Cc4ccccc4)nc3C[C@@H]12`, the outcome in series [1] and in [2] was inactive. Further, in series [4], the inhibition is 0%.
On to `CC(C)Cc1ccc(C(C)C(=O)O)cc1` (configuration not stated), for which the inhibition in series [4] is 43.9%.
On to `CCn1nc2c(n1)[C@@]1(C)CC[C@@H]3c4ccc(OCc5ccccc5)cc4CC[C@H]3[C@@H]1C2`, for which the outcome in series [1] and in series [2] was inactive. For the same compound, the inhibition in series [4] is 0%.
Regarding `CCCCCCCCn1nc2c(n1)[C@@]1(C)CC[C@@H]3c4ccc(OCc5ccccc5)cc4CC[C@H]3[C@@H]1C2`, the result in [1] and in series [2] was inactive. Further, the inhibition in [4] was found to be 0%.
